Activity calls are given as the source filed them. The calls are words filed in the database; no cut-off is given here.
Assays:
[1] = Cytotoxicity against BHK cells infected with West Nile virus replicon assessed as cell viability after 3 days by CellTiter 96 aqueous one solution cell proliferation assay; assay type: cell-based, Mesocricetus auratus; conditions: hamster, 72 h
Outline: (§1)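 WNV replicon BHK cells, about 3 × 10^3/well, plated without antibiotic selection; next day compound in DMSO (10 μM final for screening, or eight serial dilutions), 3 days at 37°C, 5% CO2. Tetrazolium reagent, absorbance 450 nm, triplicate means versus DMSO wells; CC50 = 50% reduction in proliferation; CC50s mean ± SD of two experiments, top dose 200 μM.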

[2] = system: Human immunodeficiency virus 1; assay: Antiviral activity against HIV1; assay type: functional, organism-based
dengue virus type 3 = assay: Displacement of [3H]-SAM from biotinylated Dengue virus 3 methyltransferase expressed in Escherichia coli at 20 uM preincubated for 20 mins followed by [3H]-SAM addition measured after 15 mins by scintillation counting analysis
Outline: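 Biotinylated refolded E. coli-expressed DENV3 MTase (580 nM) with SPA beads (1.5 mg/mL) and 20 μM competitor (compound, SAM or sinefungin) in Tris pH 7.5 buffer with NaCl, KCl, MgCl2, MnCl2, CHAPS, 20 min at 23°C; 3H-SAM (425 nM) added, 15 min at 23°C, centrifuged, scintillation proximity counting.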

[3] = biological target: Human immunodeficiency virus type 1 reverse transcriptase (Human immunodeficiency virus 1) (UniProt Q72547); assay: Inhibition of HIV1 reverse transcriptase
[4] = system: unidentified influenza virus; assay: Antiviral activity against Influenzae virus; assay type: functional, organism-based
Human betaherpesvirus 5 = assay: Antiviral activity against Human cytomegalovirus; assay type: functional, organism-based
Hepatitis C virus = assay: Antiviral activity against HCV; assay type: functional, organism-based; conditions: Hepacivirus hominis
West Nile virus [5] = assay: Antiviral activity against West Nile virus infected in BHK-WII RepRen1B cells assessed as inhibition of viral replication at 10 uM after 3 days by luciferase reporter gene assay relative to control; assay type: functional; conditions: 72 h
Outline: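 Compound (DMSO, 10 μM final) added next day in triplicate; lycorine 1 μM served as control inhibitor. Three days on, live-cell Renilla substrate (1:1000 in phenol-red-free DME, 10% FBS) replaced medium. Luminescence measured; triplicate means compared with DMSO-alone wells.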

[6] = Cytotoxicity against BHK cells infected with West Nile virus replicon assessed as cell viability at 10 uM after 3 days by CellTiter 96 aqueous one solution cell proliferation assay relative to control; assay type: cell-based, Mesocricetus auratus; conditions: hamster, bhk, 72 h, 10 µM; outline: as §1
Dengue virus [7] = assay: Antiviral activity against Dengue virus infected in BHK pD2-hRucPac-2ATG cells assessed as inhibition of viral replication at 10 uM after 3 days by luciferase reporter gene assay relative to control; assay type: functional; conditions: 72 h
Outline: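 Renilla luciferase-bearing DENV subgenomic replicon BHK cells, kept on 3 μg/mL puromycin, seeded at 1.5 × 10^3/well without selection. Next day, 10 μM final compound in DMSO added to triplicate wells; MPA 1 μM as control inhibitor. After 3 days, medium swapped for live-cell Renilla substrate (1:1000, phenol-red-free DME, 10% FBS). Luminescence read; triplicate mean compared with DMSO-only wells.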

[8] = Cytotoxicity against BHK cells infected with Dengue virus replicon assessed as cell viability at 10 uM after 3 days by CellTiter 96 aqueous one solution cell proliferation assay relative to control; assay type: cell-based, Mesocricetus auratus; conditions: hamster, bhk, 72 h, 10 µM
Outline: as §1, with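 “DENV” for “WNV”, “1.5” for “about 3”, “Tetrazolium (MTS-type)” for “Tetrazolium”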

West Nile virus [9] = assay: Antiviral activity against West Nile virus infected in BHK-WII RepRen1B cells assessed as inhibition of viral replication after 3 days by luciferase reporter gene assay; assay type: functional, organism-based; conditions: 72 h
Dengue virus [10] = assay: Antiviral activity against Dengue virus infected in BHK pD2-hRucPac-2ATG cells assessed as inhibition of viral replication after 3 days by luciferase reporter gene assay; assay type: functional, organism-based; conditions: 72 h
Outline: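 BHK DENV subgenomic replicon line carrying Renilla luciferase, kept on 3 μg/mL puromycin; 1.5 × 10^3 cells/well plated without selection, compounds in DMSO added next day to triplicate wells, at 10 μM final for screening or eight serial dilutions. Live-cell Renilla substrate after 3 days, luminescence versus DMSO wells; EC50 = 50% luciferase reduction; MPA 1 μM control.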

[11] = Cytotoxicity against BHK cells infected with Dengue virus replicon assessed as cell viability after 3 days by CellTiter 96 aqueous one solution cell proliferation assay; assay type: cell-based, Mesocricetus auratus; conditions: hamster, 72 h
Outline: as §1, with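 “DENV” for “WNV”, “1.5” for “about 3”, “Tetrazolium (MTS-type)” for “Tetrazolium”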

Row | SMILES | CC50 [1] [µM] | Activity [2] | inhibition (dengue virus type 3) | inhibition [3] | Activity [4] | Activity (Human betaherpesvirus 5) | Activity (Hepatitis C virus) | inhibition at 10 µM (West Nile virus [5]) [%] | Activity [6] [%] | inhibition at 10 µM (Dengue virus [7]) [%] | Activity [8] [%] | EC50 (West Nile virus [9]) [µM] | EC50 (Dengue virus [10]) [µM] | CC50 [11] [µM]
1 | Cc1cn([C@H]2C[C@H](NC(=O)C(c3ccccc3)(c3ccccc3)c3ccccc3)[C@@H](CO[Si](C)(C)C(C)(C)C)O2)c(=O)[nH]c1=O | 15 | inactive | Active | inactive | inactive | inactive | inactive | 54 | 100 | 28 | 100 | 9.9 |  | 
2 | Cc1cn([C@H]2C[C@H](N3C(=O)CSC3c3c4ccccc4cc4ccccc34)[C@@H](CO[Si](C)(C)C(C)(C)C)O2)c(=O)[nH]c1=O (mixture of isomers) | 27 | inactive | Active | inactive | inactive | inactive | inactive | 85 | 90 | 46 | 97 | 9 |  | 
3 | Cc1cn([C@H]2C[C@H](n3nncc3-c3ccccc3)[C@@H](CO[Si](C)(C)C(C)(C)C)O2)c(=O)[nH]c1=O | 32 | inactive | Active | inactive | inactive | inactive | inactive | 93 | 99 | 51 | 93 | 8.4 | 14 | 31
4 | Cc1cn([C@H]2C[C@H](N3C(=O)CSC3c3ccc4[nH]ccc4c3)[C@@H](CO[Si](C)(C)C(C)(C)C)O2)c(=O)[nH]c1=O (mixture of isomers) | 15 | inactive | Active | inactive | inactive | inactive | inactive | 92 | 99 | 49 | 99 | 3.4 |  | 
5 | Cc1cn([C@H]2C[C@H](n3nncc3C3CCCCC3)[C@@H](CO[Si](C)(C)C(C)(C)C)O2)c(=O)[nH]c1=O | 24 | inactive | Active | inactive | inactive | inactive | inactive | 85 | 100 | 75 | 93 | 7.1 | 7.5 | 22
6 | Cc1cn([C@H]2C[C@H](NC(=O)c3cccc4ccccc34)[C@@H](CO[Si](C)(C)C(C)(C)C)O2)c(=O)[nH]c1=O | > 200 | inactive | Active | inactive | inactive | inactive | inactive | 37 | 94 | 11 | 99 | 33 |  | 
7 | Cc1cn([C@H]2C[C@H](NC(=O)Nc3cccc4ccccc34)[C@@H](CO[Si](C)(C)C(C)(C)C)O2)c(=O)[nH]c1=O |  |  | Active |  |  |  |  |  |  |  |  |  | 11 | 23
8 | Cc1cn([C@H]2C[C@H](NS(=O)(=O)c3ccc4ccccc4c3)[C@@H](CO[Si](C)(C)C(C)(C)C)O2)c(=O)[nH]c1=O | 12 |  | Active |  |  |  |  |  |  |  |  | 8.4 | 7.4 | 14
